Screens from PubChem.
The list is not random: actives were taken first. Their share in the collection is about 2.2%.
HNF4A DNA FP: change in binding of human HNF4A to DNA, primary screen, biochemical, fluorescence polarization, FITC-DNA; Hepatocyte nuclear factor 4-alpha (Homo sapiens), P41235; 1 h; activity change, % at 10 µM; 0.3% of 360,000 active; in the data active means activity change above about 30%, passing the limit was not always enough
Target sequence (P41235 whole entry, looked up): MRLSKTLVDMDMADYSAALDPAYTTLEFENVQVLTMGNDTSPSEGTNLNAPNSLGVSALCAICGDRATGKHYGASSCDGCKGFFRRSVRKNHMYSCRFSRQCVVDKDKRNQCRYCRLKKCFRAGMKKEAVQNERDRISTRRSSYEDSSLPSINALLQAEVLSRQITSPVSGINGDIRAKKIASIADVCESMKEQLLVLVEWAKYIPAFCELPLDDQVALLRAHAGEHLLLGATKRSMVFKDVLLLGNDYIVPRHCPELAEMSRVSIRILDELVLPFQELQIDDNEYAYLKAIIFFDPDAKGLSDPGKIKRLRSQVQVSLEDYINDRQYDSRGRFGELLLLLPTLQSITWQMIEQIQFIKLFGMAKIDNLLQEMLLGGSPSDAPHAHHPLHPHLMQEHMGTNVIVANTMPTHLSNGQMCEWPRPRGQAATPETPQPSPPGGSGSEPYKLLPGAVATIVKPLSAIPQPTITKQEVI
Myeloid diff MLP: induction of myeloid progenitor differentiation, primary screen, cell-based, flow cytometry, MLPCN library; ER-HoxA9 myeloid progenitors, lysozyme-GFP differentiation; calls only at 10 µM; 1% of 360,000 active;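 active means normalized GFP-positive differentiation at or above the plate's own cutoff, the solvent-only control mean plus 3 SD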;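 further: cells exposed to compound for four days before flow analysis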
CSN deneddyl inh: inhibitors of CSN-mediated cullin deneddylation, primary screen, biochemical, fluorescence polarization, uHTS; Purified CSN, SCF-Nedd8-OG deneddylation; inhibition, % at 12.5 µM; 0.38% of 360,000 active; AID 651999, 2013;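 active means pattern-corrected inhibition above about 35%, with an unprinted fluorescence ratio check between 0.5 and 1.5, limit read from the data, passing the limit was not always enough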;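 further: 0% = enzyme with substrate and 100% = substrate without enzyme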
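Detection – fluorescence polarization · System – HEK293T-derived human Csn5 enzyme · Controls – substrate-only high control, full reaction low control · Timing – 90 min, room temperature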
Exocytosis inh: LAMP-1 surface exposure blockers, TALL-104 cells – cell-based, flow cytometry, MLPCN library, primary screen; TALL-104 LAMP-1 surface exposure; cells stimulated with thapsigargin and PMA; inhibition, % at 10 µM; 0.66% of 360,000 active; AID 651702, 2012;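 active means inhibition above about 55%, limit read from the data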
Active calls of the source: *; i = inactive; ? = inconclusive; · = no result shown; + = active, no number.

SMILES | HNF4A DNA FP | Myeloid diff MLP | CSN deneddyl inh | Exocytosis inh
CCO/C(C)=N/Oc1cc(OC)cc(OC)c1 | 2 | i | -3 | -3
C/C(=N\NS(=O)(=O)c1ccc(C)c([N+](=O)[O-])c1)c1cc2ccccc2o1 | 1 | + | -2 | 4
Cc1sc2ncn(CC(=O)NCCCC(=O)N3CCN(c4ccccc4)CC3)c(=O)c2c1C | 0 | i | 76* | -4
Cc1ccccc1Oc1nc2c(C)cccn2c(=O)c1/C=C(\C#N)C(=O)NC1CCS(=O)(=O)C1 (centres undefined) | 0 | i | 6 | 82*
O=c1/c(=C\c2cc([N+](=O)[O-])cc([N+](=O)[O-])c2O)sc2nc3ccccc3n12 | 40* | i | 14 | -3
COc1ccc(C2C(C(=O)c3ccccc3)N3c4ccccc4C=CC3C2[N+](=O)[O-])cc1 (centres undefined) | 113 | i | 37* | -1
CC12CCC(=O)N1C(C(=O)NCc1ccccc1F)CS2 (centres undefined) | -2 | i | -1 | 0
CC(Sc1nccn1C)C(=O)Nc1ccc(Cl)cn1 (centres undefined) | -3 | i | 3 | -6
O=C1OCc2cc(NC(=O)C3CCCO3)ccc21 (centres undefined) | -2 | i | -2 | -10
COC(=O)[C@]1(C)N[C@H](c2ccc(-c3ccc(F)cc3)cc2)[C@@H]2C(=O)N(C)C(=O)[C@@H]21 | 1 | i | -2 | -1
O=C(NCCC1CCCCN1S(=O)(=O)c1ccc(F)cc1)C(=O)Nc1ccccc1F (centres undefined) | 2 | i | 1 | 4
Cc1ccc(S(=O)(=O)CCC(=O)O)cc1C | -5 | + | -2 | 0
CCC(CN(C)C)Oc1cc(NCc2ccccc2)c2ncn(C(C)C)c2c1 (centres undefined) | -5 | + | 13 | -7
Cc1oc(-c2ccc(F)cc2)cc1-c1nn2c(-c3ccoc3C)nnc2s1 | -40 | i | 39* | 2
Cc1ccccc1/C=N/Nc1ccnc2cc(Cl)ccc12 | 30 | i | 2 | 76*
COC1=C/C(=C/c2c(N)n3c(nc2=O)sc2cc(S(C)(=O)=O)ccc23)C=CC1=O | 96* | i | 116 | 2
CCN(CC)CCNC(=O)C12CC3CC(CC(C3)C1)C2 | -3 | + | 0 | -2
CCn1c(=O)c(CCC(=O)N2CCN(c3ccccn3)CC2)c(C)c2c(C)nn(-c3cccc(C)c3)c21 | 4 | i | -1 | 10
CCCCCCSc1cc(-c2nc3ccc(Cl)cn3c2NC2CCCCC2)ccc1OC | 10 | ? | 6 | 1
CN=C1c2cc3cc(OC)ccc3n2CCN1C | -1 | + | -2 | 6
Cc1ccc(NC(=O)CO/N=C/c2ccc(N(C)C)cc2)cc1 | 72* | i | 50* | -1
CC(=O)N1C[C@H]2CON(C)[C@H]2C[C@H]1c1ccccc1Br | -5 | i | -1 | 4
Cc1ccc(CN2CCC(Oc3ccc(C(=O)NCc4ccccn4)cc3)CC2)o1 | 1 | i | 4 | 1
CCOC(=O)C1=C(C)N=c2sc(=Cc3ccc(OCC(=O)O)cc3)c(=O)n2C1c1ccc(Cl)cc1 (centres undefined) | 8 | i | 35* | 9
CC(=O)c1cc(NC(=O)c2ccccc2)c(=O)oc1C | 0 | i | -1 | -3
CC(=O)Nc1ccc(S(=O)(=O)NCCSCc2c(Cl)cccc2Cl)cc1 | 6 | i | 2 | -2
CN=c1sc2ccccc2n1CC(O)COCc1ccco1 (centres undefined) | -2 | + | 0 | 1
O=c1c(/C=C(\O)c2ccc(F)cc2)nc2ccccc2n1-c1ccccc1 | 20 | + | 12 | -1
O=C(Nc1ccnn1C1CCN(C/C=C/c2ccccc2)CC1)c1ccccc1Cl | -3 | i | -1 | 0
COc1ccc(CNC(=O)Cn2ccc3cc(S(=O)(=O)N4CCCC4)ccc32)cc1OC | 1 | i | -7 | -1
